Apaf-1 inh = human Apaf-1 inhibition; hit rate 0.71% among 330,000; inhibition, % at 20 µM; reconstituted apoptosome caspase-3 activity, DEVD-Rh110 fluorescence; O14727; active = inhibition of at least 40% at 20 µM;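 also: plate controls were DMSO wells for no effect and DEVD-CHO caspase inhibitor wells for full effect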
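Assay system: Apoptosome proteins | Medium: pH 7.5 Hepes buffer with CHAPS, BSA, DTT | Also added: Cytochrome c and DEVD-Rh110 substrate | Times: 30 min plus 50 min, RT | Detection: Rhodamine 110 fluorescence at Ex 480/Em 540 nm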
UBC13 polyUb = blocks human UBC13 polyubiquitin chain formation | TR-FRET | AID 485273 | hit rate 0.47% among 330,000 | inhibition, % at 20 µM; in the data active = inhibition above about 45%, passing the limit was not always enough
hiPSC survival = enhancers of human iPSC single-cell survival; hiPSC single-cell survival, ATPlite luminescence; 100% = ROCK inhibitor wells, 0% = DMSO; survival enhancement, % at 20 µM; hit rate 0.044% among 360,000; in the data active = survival enhancement above about 18%;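 also: cells exposed to compounds for 16 hours before the ATP read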
MPTP block = permeability transition pore inhibition. inhibition, % at 10 µM. hit rate 1.4% among 360,000. isolated mouse mitochondria, Ca2+ swelling absorbance, 30 min;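 active = inhibition of 50% or more, scaled per plate between neutral and stimulator controls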;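 also: 0% = DMSO wells given calcium and 100% = 1 mM EGTA wells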
Granule exo inh = lytic granule exocytosis inhibition | AID 651702 | inhibition, % at 10 µM | TALL-104 LAMP-1 surface exposure, flow cytometry; cells stimulated with thapsigargin and PMA | hit rate 0.66% among 360,000;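 active = inhibition above about 55%, limit read from the data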
beta cell repl = inducers of beta-cell replication in MIN6 cells | MIN6 cells proliferation, ATPlite luminescence, 48 h; cells starved in 0.2% serum; 100% = growth in 10% serum | AID 2380 | hit rate 0.29% among 330,000 | proliferation, % at 10 µM;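 active = compounds whose signal lies at least 3.5 SD above the mean of all wells on their plate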;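 also: 0% = DMSO-treated cells in low-serum medium and 100% = 10% serum control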
* hit, by the source's call; x = no result given. Most compounds without a hit are left out; they make up all but 3% or so of the library.

SMILES	Apaf-1 inh	UBC13 polyUb	hiPSC survival	MPTP block	Granule exo inh	beta cell repl
CCC(C(=O)OC)n1cnc2c(nnn2-c2ccc(C)cc2)c1=O (configuration not stated)	10	-2	4	-1	-1	-4
Cc1ccc([N+](=O)[O-])cc1N/C=C1\CCc2ccccc2C1=O	32	-24	3	1	57*	-3
O=C(COc1ccccc1F)NNC(=O)c1cccc(-n2cccc2)c1	-4	-3	0	2	-2	0
COC/C=C/C1=CC2=CC(=O)C(C)(OC(=O)c3cnc4ccccc4n3)C(=O)C2=CN1CC(C)C (configuration not stated)	41*	-66	3	2	2	0
COC1=CC(=O)c2ccccc2C1=O	79*	-57	-5	-2	13	-6
OC(CSc1nnnn1-c1ccccc1)Cn1c2ccccc2c2ccccc21 (configuration not stated)	x	x	0	2	-4	x
Cc1ccc2c(c1C)-c1c(ccc(C)c1C)C(=O)C2=O	x	x	-2	-3	106*	x
Cc1ccc(OCCN2C(=O)C(=O)c3cc(C)ccc32)cc1	25	-12	0	2	72*	-6
CC(C)C12CN3CC(C(C)C)(CN(C1)C3c1ccccc1O)C2=O (configuration not stated)	10	6	21*	0	1	-1
COc1ccc(CCNC(=O)COC(=O)Cn2cnc3c2c(=O)n(C)c(=O)n3C)cc1	3	-5	0	-1	0	3
CN1/C(=C/C(=O)CSc2ccccc2C(=O)O)C(C)(C)c2ccccc21	-4	15	0	1	6	-6
CC(=O)N(C)C1=C(N2CCOCC2)C(=O)c2ccccc2C1=O	65*	-125	-3	4	12	-6
COc1cc(OC)c(OC)cc1/C=C1\CC(C)C/C(=C\c2cc(OC)c(OC)cc2OC)C1=O (configuration not stated)	x	x	0	0	36	x
O=C(O)C1C2C=CC(O2)C1C(=O)Nc1ccccc1C(F)(F)F (configuration not stated)	8	-3	-2	-8	83*	-2
COc1cccc(C2CC(=O)N3CN(c4cccc(Cl)c4C)CSC3=C2C#N)c1OC (configuration not stated)	1	-17	27*	-1	4	-2
O=C(/C=C/[C@H]1O[C@@H](n2ccc(=O)[nH]c2=O)[C@H](O)[C@@H]1O)NCCc1c[nH]c2ccccc12	x	x	0	0	-3	x
COc1cc(NC(=O)CSc2ncnc3sc4c(c23)CCCC4)c(C(=O)O)cc1OC	6	0	0	1	0	0
N=c1c(C(=O)NCc2ccco2)cc2c(=O)n3ccccc3nc2n1Cc1ccc(Cl)cc1	32	-1	-1	0	64*	-5
Cc1cnc(CN2CCc3c([nH]c4ccccc34)C2CC(C)C)[nH]1 (configuration not stated)	11	10	0	1	11	-4
Cc1ccc(C(O)P(=O)(OCCC(C)C)c2ccc(N(C)C)cc2)cc1 (configuration not stated)	19	-2	-1	0	60*	3
CC(C)[C@H](NC(=O)N1CCn2c1nc1ccccc12)C(=O)N1CCCCC1	2	-10	0	0	-2	0
Cc1cc(Br)cc(Cl)c1OC(=O)c1ccncc1	8	2	0	-1	2	0
CN(CCCN1c2ccccc2CCc2ccccc21)CC(=O)c1ccc(Cl)cc1	44*	39	x	x	x	-8
COc1ccccc1-n1c([S-])c(C(=O)Nc2ccccc2C(F)(F)F)[n+]2ccc(C(=O)NCCO)cc12	2	9	-1	-2	63*	-1
S=C(NCc1ccccc1)C(=S)NCc1ccccc1	x	x	6	-1	97*	x
CCOC(=O)Cn1c(=N)n(CCOc2ccc(OC)cc2)c2ccccc21	-4	13	0	26	1	3
CC(C)OC(=O)/C=C1\C[C@@H](c2ccccc2C(F)(F)F)O[C@@H](c2ccccc2C(F)(F)F)O1	x	x	x	2	16	x

Screens deposited in PubChem by several laboratories.
